“And” between values parts separate entries of the source, which are not always exact repeats. Equal entries are not always repeated. The source made the active and inactive calls. The rule behind the calls is not given here.
Legend:
Calf thymus DNA [1] = assay: Ratio T2/T1 of DNA dissociation constant from calf thymus; type: functional; conditions: Bos taurus
How it was run: (§1)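 Stopped-flow SDS-sequestration assay. Sonicated calf thymus DNA (400 µM base pairs) and 20 µM drug in 0.1 SHE buffer (2 mM HEPES, 10 µM EDTA, 99.4 mM NaCl, pH 7.0) were mixed 1:1 with 20 mM SDS at 20 °C. Absorbance decay was deconvoluted into exponential time constants by curve stripping. At least six runs were averaged; ratios were taken between time constants.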

Calf thymus DNA [2] = assay: Ratio T3/T2 of DNA dissociation constant from calf thymus; type: functional; conditions: Bos taurus; how it was run: as §1
Calf thymus DNA [3] = assay: Logarithm of association constant for binding to DNA by ethidium displacement; type: nucleic-acid assay; conditions: Bos taurus
Calf thymus DNA [4] = assay: DNA dissociation constant from calf thymus; type: functional; conditions: Bos taurus; how it was run: as §1
Calf thymus DNA [5] = assay: DNA dissociation constant was determined from calf thymus; type: functional; conditions: Bos taurus; how it was run: as §1
P388 [6] = assay: Percentage increase in life span treated animals over those of controls injected with P388 leukemia cells; NA means no activity (ILS<20%) at all dose levels; type: functional; conditions: Mus musculus
P388 [7] = assay: Compound administered intraperitoneally was evaluated for optimal dose (OD) given per day after inoculation of 10e 6 P388 leukemia cells for highest nontoxic dose; type: functional, Mus musculus
Nucleic Acid = assay: Difference between log K of (AT) and log K of (GC) DNA binding; type: nucleic-acid assay
Calf thymus DNA [8] = assay: Ratio T4/T3 of DNA dissociation constant from calf thymus; type: functional; conditions: Bos taurus; how it was run: as §1
P388 [9] = assay: Percentage increase in life span treated animals over those of controls injected with P388 leukemia cells; type: functional, Mus musculus
P388 [10] = assay: Percentage increase in life span treated animals over those of controls injected with P388 leukemia cells; Na means no activity (ILS<20%) at all dose levels; type: functional; conditions: Mus musculus
[11] = tested on: L1210 (mouse leukemia cells); assay: Ability to inhibit growth of mouse leukemia L1210 cells
L1210 = assay: Evaluated for concentration which when added to cultures of L1210 leukemia cells for a period of 70 hr reduces cell numbers of 50% of control cultures; type: functional, cell-based; conditions: Mus musculus, L1210, 70 h
P388 [12] = assay: Percentage increase in life span treated animals over those of controls injected with P388 leukemia cells; NA means no activity (ILS <20%) at all dose levels; type: functional; conditions: Mus musculus
P388 [13] = assay: Percentage increase in life span treated animals over those of controls injected with P388 leukemia cells;NA means no activity (ILS<20%) at all dose levels; type: functional; conditions: Mus musculus
Calf thymus DNA [14] = assay: Ratio of DNA dissociation constant from calf thymus; type: functional; conditions: Bos taurus; how it was run: as §1
Calf thymus DNA [15] = assay: Ratio T2/T1 of DNA dissociation constant of poly(dG-dC) from calf thymus; type: functional; conditions: Bos taurus
Calf thymus DNA [16] = assay: Ratio T3/T2 of DNA dissociation constant of poly(dG-dC) from calf thymus; type: functional; conditions: Bos taurus
Calf thymus DNA [17] = assay: Dissociation constant of poly(dG-dC)DNA binding in calf thymus; type: functional; conditions: Bos taurus
Calf thymus DNA [18] = assay: Dissociation constant of poly(dG-dC)DNA in calf thymus; type: functional; conditions: Bos taurus

## CN(C)CCNC(=O)c1ccc2nc3ccccc3c(N)c2c1
Calf thymus DNA [1]
  Ratio: 2.7
Calf thymus DNA [2]
  Ratio: 3.37
Calf thymus DNA [3]
  Log K: 7.08 and 7.55
Calf thymus DNA [4]
  Time constant T1: 10 ms
  Time constant T3: 90 ms
Calf thymus DNA [5]
  Time constant T2: 27 ms
P388 [6]
  ILS: inactive
P388 [7]
  OD: 12.5 mg/kg
Nucleic Acid
  Log K delta: 0.47

## CCN(CC)CCNC(=O)c1cccc2c(N)c3ccccc3nc12
Calf thymus DNA [1]
  Ratio: 4.3
Calf thymus DNA [2]
  Ratio: 3.9
Calf thymus DNA [3]
  Log K: 7.26 and 7.59
Calf thymus DNA [8]
  Ratio: 5.5
Calf thymus DNA [4]
  Time constant T1: 3 ms
  Time constant T3: 51 ms
  Time constant T4: 280 ms
Calf thymus DNA [5]
  Time constant T2: 13 ms
P388 [9]
  ILS: 70
P388 [7]
  OD: 5.9 mg/kg
Nucleic Acid
  Log K delta: 0.33

## COc1cccc2c(N)c3cccc(C(=O)NCCN(C)C)c3nc12
Calf thymus DNA [1]
  Ratio: 4.1
Calf thymus DNA [2]
  Ratio: 4.3
Calf thymus DNA [3]
  Log K: 7.62 and 7.83
Calf thymus DNA [8]
  Ratio: 3.6
Calf thymus DNA [4]
  Time constant T1: 17 ms
  Time constant T3: 299 ms
  Time constant T4: 1080 ms
Calf thymus DNA [5]
  Time constant T2: 69 ms
P388 [9]
  ILS: 81
Nucleic Acid
  Log K delta: 0.21

## CN(C)CCNS(=O)(=O)c1cccc2c(N)c3ccccc3nc12
Calf thymus DNA [1]
  Ratio: 4.2
Calf thymus DNA [4]
  Time constant T1: 5 ms
Calf thymus DNA [5]
  Time constant T2: 21 ms
P388 [10]
  ILS: inactive
P388 [7]
  OD: 65 mg/kg
[11]
  IC50: 13000 nM

## COc1cc(C(=O)NCCN(C)C)c2nc3ccccc3c(N)c2c1
Calf thymus DNA [1]
  Ratio: 4
Calf thymus DNA [2]
  Ratio: 3.9
Calf thymus DNA [8]
  Ratio: 6.6
Calf thymus DNA [4]
  Time constant T1: 20 ms
  Time constant T3: 311 ms
  Time constant T4: 2050 ms
Calf thymus DNA [5]
  Time constant T2: 79 ms
P388 [9]
  ILS: 72
Nucleic Acid
  Log K delta: 0.76

## CN(C)CCN(C)C(=O)c1cccc2c(N)c3ccccc3nc12
Calf thymus DNA [1]
  Ratio: 5.5
Calf thymus DNA [3]
  Log K: 6.37
Calf thymus DNA [4]
  Time constant T1: 2 ms
Calf thymus DNA [5]
  Time constant T2: 11 ms
L1210
  IC50: 5300 nM
P388 [12]
  ILS: inactive
P388 [7]
  OD: 30 mg/kg
Nucleic Acid
  Log K delta: 0

## Nc1c2ccccc2nc2c(C(=O)NCCN3CCOCC3)cccc12
Calf thymus DNA [1]
  Ratio: 10
Calf thymus DNA [2]
  Ratio: 3.3
Calf thymus DNA [3]
  Log K: 7.29 and 7.58
Calf thymus DNA [8]
  Ratio: 4.4
Calf thymus DNA [4]
  Time constant T1: 4 ms
  Time constant T3: 135 ms
  Time constant T4: 590 ms
Calf thymus DNA [5]
  Time constant T2: 40 ms
P388 [13]
  ILS: inactive
P388 [7]
  OD: 30 mg/kg
Nucleic Acid
  Log K delta: 0.29

## Nc1c2ccccc2nc2c(C(=O)NCCNCCO)cccc12
Calf thymus DNA [14]
  Ratio: 3.4 and 2.9 and 4.4
Calf thymus DNA [3]
  Log K: 7.34 and 7.73
Calf thymus DNA [4]
  Time constant T1: 5 ms
  Time constant T3: 49 ms
  Time constant T4: 214 ms
Calf thymus DNA [5]
  Time constant T2: 17 ms
P388 [9]
  ILS: 73
P388 [7]
  OD: 20 mg/kg
Nucleic Acid
  Log K delta: 0.39

## CN(C)CCNC(=O)c1ccc2c(N)c3ccccc3nc2c1
Calf thymus DNA [1]
  Ratio: 4.5
Calf thymus DNA [2]
  Ratio: 3.6
Calf thymus DNA [3]
  Log K: 7.18 and 7.66
Calf thymus DNA [4]
  Time constant T1: 6 ms
  Time constant T3: 98 ms
Calf thymus DNA [5]
  Time constant T2: 27 ms
P388 [6]
  ILS: inactive
P388 [7]
  OD: 250 mg/kg
Nucleic Acid
  Log K delta: 0.48

## CN(C)CCCNC(=O)c1cccc2c(N)c3ccccc3nc12
Calf thymus DNA [1]
  Ratio: 3.8
Calf thymus DNA [2]
  Ratio: 2.9
Calf thymus DNA [3]
  Log K: 7.51 and 7.6
Calf thymus DNA [4]
  Time constant T1: 4 ms
  Time constant T3: 44 ms
Calf thymus DNA [5]
  Time constant T2: 15 ms
P388 [6]
  ILS: inactive
P388 [7]
  OD: 50 mg/kg
Nucleic Acid
  Log K delta: 0.09

## COc1cccc2nc3c(C(=O)NCCN(C)C)cccc3c(N)c12
Calf thymus DNA [1]
  Ratio: 5
Calf thymus DNA [2]
  Ratio: 5.6
Calf thymus DNA [3]
  Log K: 7.68 and 7.55
Calf thymus DNA [4]
  Time constant T1: 6 ms
  Time constant T3: 168 ms
Calf thymus DNA [5]
  Time constant T2: 30 ms
P388 [12]
  ILS: inactive
Nucleic Acid
  Log K delta: -0.18

## COc1ccc2c(N)c3cccc(C(=O)NCCN(C)C)c3nc2c1
Calf thymus DNA [1]
  Ratio: 3.2
Calf thymus DNA [2]
  Ratio: 3.3
Calf thymus DNA [3]
  Log K: 7.33 and 7.71
Calf thymus DNA [8]
  Ratio: 3.7
Calf thymus DNA [4]
  Time constant T1: 26 ms
  Time constant T3: 271 ms
  Time constant T4: 1000 ms
Calf thymus DNA [5]
  Time constant T2: 83 ms
P388 [12]
  ILS: inactive
Nucleic Acid
  Log K delta: 0.38

## COc1ccc(C(=O)NCCN(C)C)c2nc3ccccc3c(N)c12
Calf thymus DNA [1]
  Ratio: 4.6
Calf thymus DNA [2]
  Ratio: 3.5
Calf thymus DNA [3]
  Log K: 7.31 and 7.52
Calf thymus DNA [8]
  Ratio: 6.4
Calf thymus DNA [4]
  Time constant T1: 22 ms
  Time constant T3: 355 ms
  Time constant T4: 2270 ms
Calf thymus DNA [5]
  Time constant T2: 102 ms
L1210
  IC50: 0.6 nM
P388 [9]
  ILS: 27
Nucleic Acid
  Log K delta: 0.21

## CN(C)CCCCCNC(=O)c1cccc2c(N)c3ccccc3nc12
Calf thymus DNA [1]
  Ratio: 4
Calf thymus DNA [2]
  Ratio: 3.6
Calf thymus DNA [3]
  Log K: 7.45
Calf thymus DNA [4]
  Time constant T1: 4 ms
  Time constant T3: 58 ms
Calf thymus DNA [5]
  Time constant T2: 16 ms
Nucleic Acid
  Log K delta: 0

## CN(C)CCCCNC(=O)c1cccc2c(N)c3ccccc3nc12
Calf thymus DNA [15]
  Ratio: 6.5
Calf thymus DNA [1]
  Ratio: 4
Calf thymus DNA [16]
  Ratio: 3.3
Calf thymus DNA [2]
  Ratio: 3.3
Calf thymus DNA [3]
  Log K: 7.49 and 7.43
Calf thymus DNA [17]
  Time constant T1: 4 ms
Calf thymus DNA [4]
  Time constant T1: 4 ms
  Time constant T3: 52 ms
Calf thymus DNA [18]
  Time constant T2: 26 ms
  Time constant T3: 86 ms
Calf thymus DNA [5]
  Time constant T2: 16 ms
L1210
  IC50: 430 nM
Nucleic Acid
  Log K delta: -0.06

## COc1ccc2nc3c(C(=O)NCCN(C)C)cccc3c(N)c2c1
Calf thymus DNA [1]
  Ratio: 2.8
Calf thymus DNA [2]
  Ratio: 2.6
Calf thymus DNA [3]
  Log K: 7.64 and 7.66
Calf thymus DNA [8]
  Ratio: 5.2
Calf thymus DNA [4]
  Time constant T1: 9 ms
  Time constant T3: 64 ms
  Time constant T4: 330 ms
Calf thymus DNA [5]
  Time constant T2: 25 ms
P388 [12]
  ILS: inactive
Nucleic Acid
  Log K delta: 0.02

## CN(C)CCNC(=O)c1cccc2c(N)c3ccccc3nc12
P388 [9]
  ILS: 98

## Nc1c2ccccc2nc2ccccc12 [AMINACRINE]
Calf thymus DNA [1]
  Ratio: 6.3
Calf thymus DNA [3]
  Log K: 6.08 and 6.11
Calf thymus DNA [4]
  Time constant T1: 2.5 ms
Calf thymus DNA [5]
  Time constant T2: 15 ms
L1210
  IC50: 2600 nM
P388 [7]
  OD: 20 mg/kg
Nucleic Acid
  Log K delta: 0.07

## COc1ccc2c(N)c3ccccc3nc2c1C(=O)NCCN(C)C
Calf thymus DNA [1]
  Ratio: 2.9
Calf thymus DNA [2]
  Ratio: 4.4
Calf thymus DNA [3]
  Log K: 7.21 and 7.12
Calf thymus DNA [4]
  Time constant T1: 7 ms
  Time constant T3: 87 ms
Calf thymus DNA [5]
  Time constant T2: 20 ms
P388 [12]
  ILS: inactive
Nucleic Acid
  Log K delta: -0.09

## CN(C)CCCCCCNC(=O)c1cccc2c(N)c3ccccc3nc12
Calf thymus DNA [1]
  Ratio: 4.8
Calf thymus DNA [2]
  Ratio: 4.2
Calf thymus DNA [3]
  Log K: 7.41 and 7.4
Calf thymus DNA [4]
  Time constant T1: 4 ms
  Time constant T3: 80 ms
Calf thymus DNA [5]
  Time constant T2: 19 ms
Nucleic Acid
  Log K delta: -0.01
